Consider six molecules from ChEMBL document CHEMBL3244325, “Diastereoisomeric N-tetrahydrofurfurylnoroxymorphones with opioid agonist--antagonist properties” (J Med Chem, 1977).

Data set [1] is described as follows: Toxicity in sc dosed mouse. The class given is organism-based. Conditions: in vivo. The gist of the method: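 Acute toxicity in mice, expressed as LD50 calculated by the Litchfield and Wilcoxon method.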
Data set [2] is filed under the species Mus musculus. The experiment in a line: Inhibition of morphine-induced analgesia in mouse by tail clip method. The data set is classed as functional. The gist of the method:
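Mice dosed subcutaneously; morphine antagonism measured as suppression of morphine analgesia by a tail-clip-based procedure. AD50 in mg/kg estimated by graphical evaluation of log dose-response curves.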

In data set [3] the test system is Mus musculus. The experiment in a line: Analgesic activity in sc dosed mouse by tail clip method. The data set is classed as functional.
Data set [4] has as its system Mus musculus. The experiment in a line: Ratio of LD50 in sc dosed mouse to ED50 in sc dosed mouse by writhing test. For orientation: An intraperitoneal irritant provokes the stretching counted in writhing tests.
For data set [5], the system named is Mus musculus. Put plainly: Ratio of morphine hydrochloride ED50 to compound ED50 for sc dosed mouse assessed as inhibition of phenylquinone-induced writhing. The data set is classed as functional.
The subject of data set [6] is Mus musculus. Put plainly: Analgesic activity in sc dosed mouse assessed as inhibition of phenylquinone-induced writhing. The data set is classed as functional.
The subject of data set [7] is Mus musculus. The experiment in a line: Analgesic activity in sc dosed mouse by hot plate method. The data set is classed as functional.

As a reminder, the LD50 is the dose at which mortality reaches 50%. A word on the ED50: it is the midpoint of the dose-response relation.

As to `Cl.O=C1CC[C@@]2(O)[C@H]3Cc4ccc(O)c5c4[C@@]2(CCN3C[C@H]2CCCO2)[C@H]1O5`, the LD50 in data set [1] was found to be 955 mg/kg. Further, the AD50 in the data set filed under Mus musculus [2] was determined as 4 mg/kg. Also, the results for the ED50 in the data set with Mus musculus [3], with Mus musculus [6] and in the data set on Mus musculus [7] were 200 mg/kg, 0.02 mg/kg and 1.9 mg/kg, respectively. Moreover, in the data set on Mus musculus [4], the “Ratio LD50/ED50” value is 47750. For the same molecule, the “Ratio ED50” value in the data set on Mus musculus [5] worked out at 25.

Take `Cl.O=C1CC[C@@]2(O)[C@H]3Cc4ccc(O)c5c4[C@@]2(CCN3C[C@@H]2CCCO2)[C@H]1O5`: the 50% lethal dose (LD50) in data set [1] came to 810 mg/kg. In the data set filed under Mus musculus [2], this molecule gave an AD50 of 5 mg/kg.

As to `CN1CC[C@]23c4c5ccc(O)c4O[C@H]2[C@@H](O)C=C[C@H]3[C@H]1C5.Cl` [MORPHINE HYDROCHLORIDE], the median effective dose (ED50) amounted to 11 mg/kg with Mus musculus [3], 0.5 mg/kg with Mus musculus [6] and 1.2 mg/kg with Mus musculus [7].

In turn, `C=CCN1CC[C@]23c4c5ccc(O)c4O[C@H]2[C@@H](O)C=C[C@H]3[C@H]1C5.Cl` [NALORPHINE HYDROCHLORIDE] came in with a median lethal dose (LD50) in data set [1] of 560 mg/kg. In the data set filed under Mus musculus [2], this molecule came in with an AD50 of 1 mg/kg. Further, the median effective dose (ED50) with Mus musculus [6] was 0.5 mg/kg.

Consider `C=CCN1CC[C@]23c4c5ccc(O)c4O[C@H]2C(=O)CC[C@@]3(O)[C@H]1C5.Cl` [NALOXONE HYDROCHLORIDE], for which the median lethal dose (LD50) in data set [1] was found to be 286 mg/kg. In addition, in the data set listed under Mus musculus [2], the AD50 turned out to be 0.03 mg/kg.

`CC(C)=CCN1CCC2(C)c3cc(O)ccc3CC1C2C.Cl` (stereo not given) [PENTAZOCINE HYDROCHLORIDE] yielded an LD50 in data set [1] of 220 mg/kg. In the data set listed under Mus musculus [2], this molecule came in with an AD50 of 8 mg/kg. For the same molecule, in the data set with Mus musculus [6], the ED50 stood at 1.4 mg/kg.
